High-throughput results: PubChem, several laboratories
CSC inhib: cancer stem cell viability inhibitors, primary screen, luminescence. AID 2717, 2010. 1.1% of 300,000 active. inhibition, % at 7.5 µM. cancer stem cell-like cells viability; in the data active means inhibition above about 75%; tested in HMLE shEcad cells
T cruzi inh: inhibitors of intracellular T. cruzi growth, primary screen, luminescence, NIH3T3 host cells | 1.4% of 300,000 active | T. cruzi beta-gal in NIH3T3, 90 h | inhibition, % (concentration not given with the values);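 active means mean inhibition across valid replicates above about 55%, limit read from the data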;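 further: signal also drops with host cell toxicity which is not excluded here; 0% = plate median of DMSO wells and 100% = zero luminescence signal; higher percent means less beta-gal luminescence so fewer parasites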
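Read-out: Parasite load inhibition, % | Test system: Mouse NIH/3T3 fibroblasts infected with β-gal-expressing T. cruzi Tulahuen C4 | Amount: 5,000 cells/well | Medium: DMEM, 2% fetal bovine serum | Signal: GalScreen β-gal luminescence, detergent lysis, 60 min | Timing: 3 h attach, ≥90 h co-culture | Also added: Tulahuen C4 trypomastigotes, 5000/well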
Mot1-301 SUMO: yeast Mot1-301 growth rescue at high temperature, primary screen, SUMOylation pathway inhibitor project, S. cerevisiae, ATP luminescence, 38.5C. 1% of 320,000 active. S. cerevisiae Mot1-301 growth rescue; percent above DMSO median, 100 means doubled. growth rescue, % at 18.8 µM. AID 2716, 2010;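 active means every valid replicate shows activation above 250% relative to neutral control wells; inactive means the rest, any valid replicate at or below 250%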;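 further: OY570 slx delta 5 strain wells were the positive control but not used for scaling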
Beta cell apopt: inhibitors of cytokine-induced beta cell apoptosis, primary screen, luminescence | 0.8% of 300,000 active | protection from apoptosis, % (no concentration beside the values) | INS-1E cytokine-induced death, ATP luminescence, 48 h; percent of positive-control rescue, neutral wells zero;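 active means Every replicate reaches about 75%, or at least half do and their mean reaches it too, limit read from the data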;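 further: 0% = cytokine-treated negative control wells and 100% = positive control rescue; higher means more ATP so stronger rescue from cytokine killing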
WT yeast gro inh: growth inhibition of WT strain, primary screen, mitochondrial fusion inhibitor project, WT and mutant strains, chemical genetic; mitochondrial fusion phenotypic screen; inhibition, % at 10 µM; 2.1% of 190,000 active; in the data active means inhibition above about 58%; tested in S. cerevisiae
Efflux pump inh: inhibitors of Candida efflux pumps in yeast, primary screen, S. cerevisiae, Nile Red, multiplex | inhibition, % at 10 µM | 0.44% of 330,000 active | AID 485275, 2010 | S. cerevisiae Candida pump triplex;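 active means plate passing quality check with inhibition over a set limit, or well fluorescence over plate mean plus 4 SD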;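 further: Nile Red retained in pooled yeast measured as flow cytometry median fluorescence; 0% = buffer negative control and 100% = Enniatin B positive control; higher means more Nile Red kept so more efflux inhibition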
Yeast cmpd fluor: counter-screen for efflux pump inhibitors: compound fluorescence; shares compounds with Efflux pump inh; S. cerevisiae AD/pABC3, flow cytometry; fluorescence ratio to DMSO, % at 10 µM; 4% of 1,700 active;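 active means fluorescence ratio to DMSO above its plate's cutoff, the plate mean ratio plus 5 SD, cut at about 210% in these data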;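 further: unstained yeast with no Nile Red so the signal is compound autofluorescence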
CaMdr1 efflux inh: inhibitors of Candida albicans Mdr1 efflux, confirmation, flow cytometry, singleplex, Cherry Pick1 set; S. cerevisiae AD/CaMDR1, Nile Red efflux; inhibition, % at 10 µM; 1% of 1,700 active; shares compounds with Efflux pump inh; in the data active means inhibition above about 26%;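 further: 0% = DMSO vehicle and 100% = reference inhibitor; higher means more Nile Red retained so more efflux inhibition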
CaCdr2 efflux inh: inhibitors of Candida albicans Cdr2 efflux pump, confirmation, S. cerevisiae AD/CaCDR2, flow cytometry, cherry pick 1, singleplex; shares compounds with Efflux pump inh; Nile Red retention; Nile Red retention ratio vs DMSO, % at 10 µM; 4% of 1,700 active; AID 588520, 2011; in the data active means Nile Red retention ratio vs DMSO above about 190%;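 further: higher ratio means more blocking of Cdr2 efflux of the dye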
CaCdr1 efflux inh: inhibitors of Candida albicans Cdr1 efflux pump, confirmation, S. cerevisiae AD/CaCDR1, flow cytometry, cherry pick 1, singleplex | 1% of 1,700 active | inhibition, % at 10 µM | Nile Red efflux | AID 588522, 2011 | shares compounds with Efflux pump inh;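 active means inhibition above the screen-wide mean plus twice its standard deviation, cut at about 32% in these data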
An asterisk follows results filed as active. Most compounds without a hit are left out; they make up all but 4.8% or so of the library.

CN1C/C(=C/c2ccncc2)C(=O)/C(=C/c2ccncc2)C1 was read as CSC inhib -4, T cruzi inh -21, Mot1-301 SUMO -3, Beta cell apopt 0 and Efflux pump inh 0.
`O=C(Nc1ncccc1O)c1cccc(S(=O)(=O)N2CCCC2)c1` gave T cruzi inh -14, Mot1-301 SUMO 1, Beta cell apopt -7 and Efflux pump inh 0.
`COc1ccc(/C(N)=N/OC(=O)C2CCC(=O)N2S(=O)(=O)c2ccc(C)cc2)cc1OC` (stereo not given) gave T cruzi inh -11, Mot1-301 SUMO -7, Beta cell apopt 1, WT yeast gro inh -13 and Efflux pump inh 0.
For Cc1cc(C)c(NC(=O)C2CC3CCC2C3)c(C)c1 (stereo not given) the results were CSC inhib 9, T cruzi inh -4, Mot1-301 SUMO 11, Beta cell apopt -4 and Efflux pump inh 0.
For Cc1ccc(C)c(N(C(=O)c2csnn2)C(C(=O)NC2CCCCC2)c2ccccn2)c1 (stereo not given) the results were CSC inhib -12, T cruzi inh -2, Mot1-301 SUMO 7, Beta cell apopt 1 and Efflux pump inh 0.
For Cc1cccc(CN2CCc3c([nH]c4ccccc34)C2C(C)(C)C)n1 (stereo not given) the results were CSC inhib -1, T cruzi inh 29, Mot1-301 SUMO -6 and Efflux pump inh 0.
For COc1ccc(C(C)n2c(C)c3c(C)nnc(C)c3c2C)cc1 (stereo not given) the results were CSC inhib -13, T cruzi inh 33, Mot1-301 SUMO 6, Beta cell apopt -9, WT yeast gro inh -15, Efflux pump inh 6.7*, Yeast cmpd fluor 106, CaMdr1 efflux inh 0, CaCdr2 efflux inh 103 and CaCdr1 efflux inh 0.
Screening O=C(Nc1ccc(S(=O)(=O)N2CCCCC2)cc1)C1CC(=O)N(Cc2ccccc2)C1 (stereo not given) returned CSC inhib -3, T cruzi inh 0, Mot1-301 SUMO 273, Beta cell apopt -5 and Efflux pump inh 0.
For CCC(=O)Nc1nc2ccc(NC(C)=O)cc2s1 the results were CSC inhib -3, T cruzi inh -7, Mot1-301 SUMO 39, Beta cell apopt 0, WT yeast gro inh 1 and Efflux pump inh 0.
`COc1cc2c(cc1NC(=O)CN(C)Cc1ccc(OC)c(OC)c1)oc1ccccc12` gave T cruzi inh 50, Mot1-301 SUMO 172, Beta cell apopt 11, WT yeast gro inh 30 and Efflux pump inh 0.
`C=CCn1c(CCC(O)COCCCCC)n[nH]c1=S` (stereo not given) gave CSC inhib -13, T cruzi inh -18, Mot1-301 SUMO -11, Beta cell apopt -3 and Efflux pump inh 0.
`CCOc1ccc(S(=O)(=O)N2CCCCCC2)cc1` gave CSC inhib 0, T cruzi inh -18, Mot1-301 SUMO 6, Beta cell apopt -5, WT yeast gro inh 3, Efflux pump inh 9.8*, Yeast cmpd fluor 108, CaMdr1 efflux inh 0, CaCdr2 efflux inh 100 and CaCdr1 efflux inh 0.
`O=C(O)c1cc([N+](=O)[O-])cc2c1nnn2O` gave CSC inhib 0, T cruzi inh -7, Mot1-301 SUMO -9, Beta cell apopt 8, WT yeast gro inh 29 and Efflux pump inh 0.
CCSc1cc(N2CCCC2)nc(-c2ccc(F)cc2)n1 was read as CSC inhib -9, T cruzi inh 36, Mot1-301 SUMO 6, Beta cell apopt 7, WT yeast gro inh -9, Efflux pump inh 0, Yeast cmpd fluor 91, CaMdr1 efflux inh 0, CaCdr2 efflux inh 87 and CaCdr1 efflux inh 0.
`Cn1cnc([N+](=O)[O-])c1Oc1cccc2ccccc12` gave CSC inhib 19, T cruzi inh -12, Mot1-301 SUMO -8, Beta cell apopt -11, WT yeast gro inh 2, Efflux pump inh 1.1*, Yeast cmpd fluor 103, CaMdr1 efflux inh 0, CaCdr2 efflux inh 114 and CaCdr1 efflux inh 0.
For Cc1nn(C)c(C)c1/C=N/NC(=O)CCn1cc([N+](=O)[O-])cn1 the results were CSC inhib -19, T cruzi inh -9, Mot1-301 SUMO 15, Beta cell apopt -4, WT yeast gro inh 11, Efflux pump inh 14*, Yeast cmpd fluor 93, CaMdr1 efflux inh 0, CaCdr2 efflux inh 96 and CaCdr1 efflux inh 0.
For Cc1ccc(CN2CC(C(=O)Nc3ccc(S(=O)(=O)N4CCCCC4)cc3)CC2=O)cc1 (stereo not given) the results were CSC inhib 21, T cruzi inh 31, Mot1-301 SUMO -11, Beta cell apopt -3, Efflux pump inh 16*, Yeast cmpd fluor 97, CaMdr1 efflux inh 0, CaCdr2 efflux inh 110 and CaCdr1 efflux inh 0.
For Cc1ccc2nc(-c3cccc(S(=O)(=O)N4CC(C)OC(C)C4)c3)cn2c1 (stereo not given) the results were CSC inhib -9, T cruzi inh 19, Mot1-301 SUMO 135, Beta cell apopt 2 and Efflux pump inh 0.
CCCCCOC(=O)Cn1c(=O)oc2ccccc21 was read as CSC inhib 0, T cruzi inh -12, Mot1-301 SUMO -6, Beta cell apopt 4, WT yeast gro inh 7 and Efflux pump inh 0.
